Measurements reported in ChEMBL document CHEMBL4706624, “Synthesis and evaluation of new quinazoline-benzimidazole hybrids as potent anti-microbial agents against multidrug resistant Staphylococcus aureus and Mycobacterium tuberculosis” (Eur J Med Chem, 2021).
Values after ≈ are worked out from the molar mass of the structure shown.

Tests used:
[1] = system: Staphylococcus aureus; test: Antibacterial activity against Staphylococcus aureus ATCC 29213 measured after 16 to 18 hrs; type: functional; settings: time 16-18 hrs
Outline: (§1)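 Broth microdilution MIC. Strains grown on MHA; a single colony was grown overnight in CA-MHB at 37 °C with shaking for 18–24 h. Cultures were diluted by OD600 to ~10⁶ cfu/mL and exposed to compound at […]. Plates were incubated at 37 °C for 16-18 h. MIC = lowest concentration with no visible growth. Levofloxacin was the reference. Three independent runs, each in duplicate.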

[2] = system: Mycobacterium tuberculosis; test: Antitubercular activity against Mycobacterium tuberculosis H37Rv ATCC 27294 measured after 7 days by broth microdilution method; type: functional; settings: H37Rv ATCC 27294, 168 h, time 7 day
Outline: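 H37Rv in Middlebrook 7H9 with 10% ADC, 0.2% glycerol, 0.05% Tween-80. Inoculum ~10⁶ cfu/mL set by OD600. Twofold serial dilutions, 0.0064–0.00005 g/100 mL. Incubated at 37 °C for 7 days, then Presto blue resazurin read-out. MIC = lowest concentration inhibiting visible growth. Triplicate runs, each in duplicate.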

[3] = system: Staphylococcus aureus; test: Antibacterial activity against vancomycin-resistant Staphylococcus aureus VRS4 measured after 16 to 18 hrs; type: functional; settings: time 16-18 hrs; outline: as §1
[4] = system: Staphylococcus aureus; test: Antibacterial activity against vancomycin-resistant Staphylococcus aureus VRS1 measured after 16 to 18 hrs; type: functional; settings: time 16-18 hrs; outline: as §1
[5] = system: Staphylococcus aureus; test: Antibacterial activity against vancomycin-resistant Staphylococcus aureus VRS12 measured after 16 to 18 hrs; type: functional; settings: time 16-18 hrs; outline: as §1
[6] = system: Acinetobacter baumannii; test: Antibacterial activity against Acinetobacter baumannii BAA1605 measured after 16 to 18 hrs; type: functional; settings: time 16-18 hrs; outline: as §1
[7] = system: Pseudomonas aeruginosa; test: Antibacterial activity against Pseudomonas aeruginosa ATCC 27853 measured after 16 to 18 hrs; type: functional; settings: time 16-18 hrs; outline: as §1
[8] = system: Escherichia coli; test: Antibacterial activity against Escherichia coli ATCC 25922 measured after 16 to 18 hrs; type: functional; settings: time 16-18 hrs; outline: as §1
[9] = system: Klebsiella pneumoniae; test: Antibacterial activity against Klebsiella pneumoniae BAA-1705 measured after 16 to 18 hrs; type: functional; settings: ATCC BAA-1705, time 16-18 hrs; outline: as §1
[10] = system: Mycolicibacterium fortuitum; test: Antimycobacterial activity against Mycobacterium fortuitum ATCC 6841 by broth microdilution method; type: functional
Outline: (§2)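 Broth microdilution MIC in Middlebrook 7H9 with 10% ADC-Tween-80 (BSA, dextrose, 0.2% glycerol, 0.05% Tween-80). Inoculum ~10⁶ cfu/mL set by OD600. Compounds were twofold serially diluted, 0.0064–0.00005 g/100 mL (DMSO stocks). Presto blue resazurin dye was used as read-out. MIC = lowest concentration inhibiting visible growth. Triplicate runs, each in duplicate.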

[11] = Selectivity index, ratio of CC50 for cytotoxicity against African green monkey Vero cells to MIC for antibacterial activity against Staphylococcus aureus ATCC 29213; type: toxicity, cell-based; settings: read-out: Selectivity Index
Outline: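 SI = Vero CC50 (MTT, 72 h) divided by MIC against S. aureus ATCC 29213 (CA-MHB broth microdilution, 16-18 h, 37 °C).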

[12] = Cytotoxicity against African green monkey Vero cells assessed as reduction in cell viability measured after 72 hrs by MTT assay; type: cell-based; settings: chlorocebus sabaeus
Outline: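 Vero cells (ATCC CCL-81), ~10³ cells/well, held 24 h at 37 °C in 5% CO₂. Compound at 100–5 mg/L for 72 h. MTT was added for 4 h, formazan dissolved in DMSO, OD read at 540 nm. CC50 = concentration giving 50% viability reduction. Doxorubicin was the positive control. Triplicate.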

[13] = system: Mycobacteroides abscessus; test: Antimycobacterial activity against Mycobacterium abscessus ATCC 19977 by broth microdilution method; type: functional; outline: as §2
[14] = system: Mycobacteroides chelonae; test: Antimycobacterial activity against Mycobacterium chelonae ATCC 35752 by broth microdilution method; type: functional; outline: as §2
[15] = system: Staphylococcus aureus; test: Antibacterial activity against methicillin-resistant Staphylococcus aureus NR10186 measured after 16 to 18 hrs; type: functional; settings: time 16-18 hrs; outline: as §1
[16] = system: Staphylococcus aureus; test: Antibacterial activity against methicillin-resistant Staphylococcus aureus NR10194 measured after 16 to 18 hrs; type: functional; settings: time 16-18 hrs; outline: as §1
[17] = system: Staphylococcus aureus; test: Antibacterial activity against methicillin-resistant Staphylococcus aureus NR10129 measured after 16 to 18 hrs; type: functional; settings: time 16-18 hrs; outline: as §1
[18] = system: Staphylococcus aureus; test: Antibacterial activity against methicillin-resistant Staphylococcus aureus NR10191 measured after 16 to 18 hrs; type: functional; settings: time 16-18 hrs; outline: as §1
[19] = system: Staphylococcus aureus; test: Antibacterial activity against methicillin-resistant Staphylococcus aureus NR10193 measured after 16 to 18 hrs; type: functional; settings: time 16-18 hrs; outline: as §1
[20] = system: Staphylococcus aureus; test: Antibacterial activity against methicillin-resistant Staphylococcus aureus NR10192 measured after 16 to 18 hrs; type: functional; settings: time 16-18 hrs; outline: as §1
[21] = system: Staphylococcus aureus; test: Antibacterial activity against methicillin-resistant Staphylococcus aureus NR10198 measured after 16 to 18 hrs; type: functional; settings: time 16-18 hrs; outline: as §1
[22] = system: Staphylococcus aureus; test: Antibacterial activity against methicillin-sensitive Staphylococcus aureus ATCC 29213 measured after 16 to 18 hrs; type: functional; settings: time 16-18 hrs; outline: as §1
[23] = system: Staphylococcus aureus; test: Antibacterial activity against methicillin-resistant Staphylococcus aureus NR119 measured after 16 to 18 hrs; type: functional; settings: time 16-18 hrs; outline: as §1
[24] = system: Staphylococcus aureus; test: Antibacterial activity against methicillin-resistant Staphylococcus aureus NR100 measured after 16 to 18 hrs; type: functional; settings: time 16-18 hrs; outline: as §1

SMILES | MIC [1] | MIC [2] | MIC [6] | MIC [7] | MIC [8] | MIC [9] | MIC [10] | selectivity ratio [11] | CC50 at 72 h [12] | MIC [13] | MIC [14] | further results
N#Cc1ccc(/C=C/c2nc3ccccc3c(=O)n2-c2ccc(C(=O)O)c(O)c2)cc1 | 0.03 µg/mL (≈ 0.0733 µM) | 64 µg/mL (≈ 156 µM) | – | – | – | – | – | – | – | – | – | –
CN[C@H](CC(C)C)C(=O)N[C@H]1C(=O)N[C@@H](CC(N)=O)C(=O)N[C@H]2C(=O)N[C@H]3C(=O)N[C@H](C(=O)N[C@H](C(=O)O)c4cc(O)cc(O)c4-c4cc3ccc4O)[C@H](O)c3ccc(c(Cl)c3)Oc3cc2cc(c3O[C@@H]2O[C@H](CO)[C@@H](O)[C@H](O)[C@H]2O[C@H]2C[C@](C)(N)[C@H](O)[C@H](C)O2)Oc2ccc(cc2Cl)[C@H]1O [VANCOMYCIN] | – | – | – | – | – | – | – | – | – | – | – | MIC [3]: > 64 µg/mL; MIC [4]: > 64 µg/mL; MIC [5]: > 64 µg/mL
Brc1ccc2[nH]c(-c3ccc(Nc4nc(-c5ccccc5)nc5ccccc45)cc3)nc2c1 | > 64 µg/mL | – | > 64 µg/mL | > 64 µg/mL | > 64 µg/mL | > 64 µg/mL | – | – | – | – | – | –
Fc1ccc2[nH]c(-c3ccc(Nc4nc(-c5ccccc5)nc5ccccc45)cc3)nc2c1 | 4 µg/mL (≈ 9.27 µM) | > 64 µg/mL | > 64 µg/mL | > 64 µg/mL | > 64 µg/mL | > 64 µg/mL | > 64 µg/mL | 10 | 40 µg/mL (≈ 92.7 µM) | > 64 µg/mL | 32 µg/mL (≈ 74.2 µM) | –
C[C@H]1COc2c(N3CCN(C)CC3)c(F)cc3c(=O)c(C(=O)O)cn1c23.C[C@H]1COc2c(N3CCN(C)CC3)c(F)cc3c(=O)c(C(=O)O)cn1c23.O [LEVOFLOXACIN] | 0.015 µg/mL | – | – | 0.5 µg/mL | 0.125 µg/mL | 64 µg/mL | 0.03 µg/mL | – | – | 1 µg/mL | 0.03 µg/mL | MIC [15]: 8 µg/mL; MIC [16]: 0.125 µg/mL; MIC [17]: 0.25 µg/mL; MIC [3]: > 64 µg/mL; MIC [18]: 32 µg/mL; MIC [19]: 32 µg/mL; MIC [4]: 32 µg/mL; MIC [20]: 16 µg/mL; MIC [21]: 8 µg/mL; MIC [5]: 32 µg/mL; MIC [22]: 0.125 µg/mL; MIC [23]: 16 µg/mL; MIC [24]: 0.25 µg/mL
O=C(Nc1ccc2nc(-c3ccc4ccccc4c3)[nH]c2c1)c1ccc(Nc2nc(-c3ccccc3)nc3ccccc23)cc1 | > 64 µg/mL | 64 µg/mL (≈ 110 µM) | > 64 µg/mL | > 64 µg/mL | > 64 µg/mL | > 64 µg/mL | > 64 µg/mL | – | – | > 64 µg/mL | > 64 µg/mL | –
COc1ccc(-c2nc(Nc3ccc(-c4nc5cc(Cl)ccc5[nH]4)cc3)c3ccccc3n2)cc1OC | 16 µg/mL (≈ 31.5 µM) | 32 µg/mL (≈ 63 µM) | > 64 µg/mL | > 64 µg/mL | > 64 µg/mL | > 64 µg/mL | > 64 µg/mL | > 6.25 | > 100 µg/mL | > 64 µg/mL | > 64 µg/mL | –
CO[C@H]1/C=C/O[C@@]2(C)Oc3c(C)c(O)c4c(O)c(c(/C=N/N5CCN(C)CC5)c(O)c4c3C2=O)NC(=O)/C(C)=C\C=C\[C@H](C)[C@H](O)[C@@H](C)[C@@H](O)[C@@H](C)[C@H](OC(C)=O)[C@@H]1C [RIFAMPIN] | – | 0.06 µg/mL (≈ 0.0729 µM) | – | – | – | – | – | – | – | – | – | –
O=C(Nc1ccc2nc(C(F)(F)F)[nH]c2c1)c1ccc(Nc2nc(-c3ccccc3)nc3ccccc23)cc1 | 32 µg/mL (≈ 61 µM) | 64 µg/mL (≈ 122 µM) | > 64 µg/mL | > 64 µg/mL | > 64 µg/mL | > 64 µg/mL | > 64 µg/mL | – | – | > 64 µg/mL | > 64 µg/mL | –
COc1ccc(-c2nc(Nc3ccc(-c4nc5cc([N+](=O)[O-])ccc5[nH]4)cc3)c3ccccc3n2)cc1OC | > 64 µg/mL | 8 µg/mL (≈ 15.4 µM) | > 64 µg/mL | > 64 µg/mL | > 64 µg/mL | > 64 µg/mL | 4 µg/mL (≈ 7.71 µM) | 12.5 | 100 µg/mL (≈ 193 µM) | > 64 µg/mL | 8 µg/mL (≈ 15.4 µM) | –
O=C(Nc1ccc2nc(-c3cnc4c(Cl)cccc4c3)[nH]c2c1)c1ccc(Nc2nc(-c3ccccc3)nc3ccccc23)cc1 | > 64 µg/mL | 16 µg/mL (≈ 25.9 µM) | > 64 µg/mL | > 64 µg/mL | > 64 µg/mL | > 64 µg/mL | > 64 µg/mL | > 6.25 | > 100 µg/mL | > 64 µg/mL | > 64 µg/mL | –
